Here are results for 15 compounds from ChEMBL document CHEMBL1126259, “omega-[(4-Phenyl-2-quinolyl)oxy]alkanoic acid derivatives: a new family of potent LTB4 antagonists” (J Med Chem, 1992).

The structures appear in SMILES notation.

Leukotriene B4 receptor 1, sequence (Q15722 whole entry): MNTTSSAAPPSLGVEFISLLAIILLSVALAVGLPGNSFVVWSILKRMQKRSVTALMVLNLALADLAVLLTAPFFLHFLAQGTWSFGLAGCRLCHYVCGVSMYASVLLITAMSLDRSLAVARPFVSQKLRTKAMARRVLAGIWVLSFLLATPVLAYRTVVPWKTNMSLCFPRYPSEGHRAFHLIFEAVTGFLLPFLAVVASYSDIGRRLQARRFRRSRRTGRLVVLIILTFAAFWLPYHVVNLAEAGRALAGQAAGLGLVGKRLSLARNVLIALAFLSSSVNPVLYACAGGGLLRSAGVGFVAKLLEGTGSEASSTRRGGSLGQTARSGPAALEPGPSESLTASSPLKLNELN

One assay deals with Leukotriene B4 receptor 1 (Cavia porcellus). Put plainly: Inhibition of [3H]LTB4 binding to Leukotriene B4 receptor in the guinea pig spleen membranes at a dose of 10 uM. As to conditions: Membrane.
As a reminder, the inhibition is the change of the read-out against control, counted positive when it falls. For `O=C(O)CCCCOc1cc(-c2ccccc2)c2ccccc2n1`, the inhibition was found to be 0%.

Compound `O=C(O)CCCC/C=C/c1cc(-c2ccccc2)c2ccccc2n1` returned an inhibition of 27%.

As to `OCCCCCCOc1cc(-c2ccccc2)c2ccccc2n1`, the inhibition is 14%.

With `O=C(CCCCCOc1cc(-c2ccccc2)c2ccccc2n1)N1CCCC1`, the inhibition was found to be 12%.

In turn, `O=C(O)CCCCCCc1cc(-c2ccccc2)c2ccccc2n1` had an inhibition of 34%.

Consider `CC(=O)Nc1ccc(-c2cc(OCCCCC(C)(C)C(=O)O)nc3ccccc23)cc1`, for which the inhibition was found to be 23%.

Regarding `CC(C)(CCCCSc1cc(-c2ccccc2)c2ccccc2n1)C(=O)O`, the inhibition was 33%.

In turn, `COc1ccccc1-c1cc(OCCCCC(C)(C)C(=O)O)nc2ccccc12` had an inhibition of 36%.

As for `CC(C)(CCCCNc1cc(-c2ccccc2)c2ccccc2n1)C(=O)O`, the inhibition is 0%.

A further assay addresses Leukotriene B4 receptor 1 (Homo sapiens, UniProt Q15722). The assay can be described thus: Inhibition of [3H]LTB4 binding to Leukotriene B4 receptor in the human polymorphonuclear leukocytes.
Settings: not given
The method, boiled down: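 Human blood PMNs were isolated by dextran T500 sedimentation, Ficoll-Hypaque centrifugation and hypotonic lysis. Cells were suspended in Hanks' solution with 5 mmol/L HEPES and 1 g/L ovalbumin, then incubated on ice for 15 min with 0.5 nmol/L [3H]LTB4 and competitor. Samples were filtered on GF/C, washed and counted. Nonspecific binding was defined with 1000-fold unlabeled LTB4. IC50 was read graphically; mean of three replicates.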
As a reminder, the IC50 is the concentration at which inhibition is half-maximal. Low values mean greater potency, high ones weaker potency. Compound `O=C(O)CCCCCOc1cc(-c2ccc(Cl)cc2)c2ccccc2n1` gave an IC50 of 150 nM.

In turn, `Cc1ccc(-c2cc(OCCCCC(C)(C)C(=O)O)nc3ccccc23)cc1` showed an IC50 of 100 nM. Against the preceding compound, the IC50 is about 1.5-fold lower.

The compound `CC(C)(CCCCOc1cc(-c2ccc(N)cc2)c2ccccc2n1)C(=O)O` displayed a 50% inhibitory concentration (IC50) of 250 nM.

In the case of `CC(C)(CCCCOc1cc(-c2ccc(Cl)cc2)c2ccccc2n1)c1nnn[nH]1`, the IC50 was 50 nM.

As to `COc1ccc(/C=C/CCCCOc2ccc(C(=O)c3cccc(C(=O)O)c3)cc2CCC(=O)O)cc1`, the IC50 is 3.5 nM.

In the case of `CC(C)(CCCCOc1cc(-c2ccccc2)c2ccccc2n1)C(=O)O`, the 50% inhibitory concentration (IC50) is 4000 nM.
